# Columns and labels:
# [1] = test system: Rattus norvegicus; assay: Peripheral plasma levels in rats after oral administration of 100 mg/kg dose for 2 hr; type: functional, organism-based; parameters: dose 100 mg/kg
# In short: (§1)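 Rats received 100 mg/kg orally and were sampled for peripheral plasma. Concentrations were measured by Micrococcus luteus agar-diffusion microbiological assay in Antibiotic Medium 1, with zone sizes converted using the standard curve for the appropriate compound. Each value is the average of three rats per time point.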
# [2] = test system: Mus musculus; assay: Peripheral plasma levels in mice after oral administration of 50 mg/kg dose for 4 hr; type: functional, organism-based; parameters: dose 50 mg/kg
# In short: (§2)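 Mice were given the compound orally and sampled for peripheral plasma at each time point. Plasma was assayed microbiologically against Micrococcus luteus seeded in Antibiotic Medium 1. Inhibition zone sizes were read, and concentrations were calculated from each compound's own standard curve. Each value is the mean of five mice per time point.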
# [3] = test system: Mus musculus; assay: Peripheral plasma levels in mice after oral administration of 50 mg/kg dose for 1 hr; type: functional, organism-based; parameters: dose 50 mg/kg; in short: as §2
# [4] = test system: Bacteroides fragilis; assay: In vitro antimicrobial activity against anaerobic bacteria bacteroides fragilis 111; type: functional
# [5] = In vitro antimicrobial activity against anaerobic bacteria peptostreptococcus intermedius 1264; type: functional
# [6] = test system: Rattus norvegicus; assay: Peripheral plasma levels in rats after oral administration of 100 mg/kg dose for 0.5 hr; type: functional, organism-based; parameters: dose 100 mg/kg; in short: as §1
# [7] = test system: Enterococcus faecium; assay: In vitro antimicrobial activity against Streptococcus faecium X66; type: functional, streptococcus fae-cium
# [8] = test system: Streptococcus; assay: In vitro antimicrobial activity against aerobic bacteria Streptococcus B 5; type: functional
# [9] = test system: Staphylococcus epidermidis; assay: In vitro antimicrobial activity against Staphylococcus epidermidis EPI1; type: functional
# [10] = test system: Staphylococcus aureus; assay: In vitro antimicrobial activity against aerobic bacteria Staphylococcus aureus V140,; type: functional
# [11] = test system: Mus musculus; assay: Peripheral plasma levels in mice after oral administration of 100 mg/kg dose for 2 hr; type: functional, organism-based; parameters: dose 100 mg/kg; in short: as §2
# [12] = test system: Streptococcus; assay: In vitro antimicrobial activity against aerobic bacteria Streptococcus D 8043; type: functional
# [13] = test system: Haemophilus influenzae; assay: In vitro antimicrobial activity against aerobic bacteria Haemophilus influenzae 76; type: functional
# [14] = test system: Clostridioides difficile; assay: In vitro antimicrobial activity against anaerobic bacteria Clostridium difficile 2994; type: functional
# [15] = test system: Mus musculus; assay: Peripheral plasma levels in mice after oral administration of 50 mg/kg dose for 0.25 hr; type: functional, organism-based; parameters: dose 50 mg/kg; in short: as §2
# [16] = test system: Haemophilus influenzae; assay: In vitro antimicrobial activity against aerobic bacteria Haemophilus influenzae MX366,; type: functional
# [17] = test system: Streptococcus pneumoniae; assay: In vivo effective dose against experimental infections in mice Strep. pneumoniae park when administered sc; type: functional
# [18] = test system: Streptococcus pneumoniae; assay: In vivo effective dose against experimental infections in mice Strep. pneumoniae park when administered orally; type: functional; details: po
# [19] = test system: Staphylococcus aureus; assay: In vitro antimicrobial activity against aerobic bacteria Staphylococcus aureus V135; type: functional
# [20] = test system: Streptococcus; assay: In vitro antimicrobial activity against aerobic bacteria Streptococcus D 2041; type: functional
# [21] = test system: Bacteroides fragilis; assay: In vitro antimicrobial activity against anaerobic bacteria bacteroides fragilis 1877; type: functional
# [22] = test system: Anaerococcus prevotii; assay: In vitro antimicrobial activity against anaerobic bacteria peptococcus prevoti 1281; type: functional
# [23] = test system: Rattus norvegicus; assay: Peripheral plasma levels in rats after oral administration of 100 mg/kg dose for 4 hr; type: functional, organism-based; parameters: dose 100 mg/kg; in short: as §1
# [24] = test system: Mus musculus; assay: Peripheral plasma levels in mice after oral administration of 100 mg/kg dose for 0.5 hr; type: functional, organism-based; parameters: dose 100 mg/kg; in short: as §2
# [25] = test system: Rattus norvegicus; assay: Peripheral plasma levels in rats after oral administration of 100 mg/kg dose for 1 hr; type: functional, organism-based; parameters: dose 100 mg/kg; in short: as §1
# [26] = test system: Staphylococcus epidermidis; assay: In vitro antimicrobial activity against aerobic bacteria Streptococcus epi 222; type: functional
# [27] = test system: Phocaeicola vulgatus; assay: In vitro antimicrobial activity against anaerobic bacteria bacteroides vulgatus 1211; type: functional
# [28] = test system: Clostridium septicum; assay: In vitro antimicrobial activity against anaerobic bacteria clostridium septicum 1128; type: functional
# [29] = test system: Haemophilus influenzae; assay: In vitro antimicrobial activity against aerobic bacteria Haemophilus influenzae 465; type: functional
# [30] = test system: Rattus norvegicus; assay: Peripheral plasma levels in rats after oral administration of 100 mg/kg dose for 0.25 hr; type: functional, organism-based; parameters: dose 100 mg/kg; in short: as §1
# [31] = test system: Prevotella melaninogenica; assay: In vitro antimicrobial activity against anaerobic bacteria bacteroides melaninogenicus 1856,; type: functional
# [32] = test system: Mus musculus; assay: Peripheral plasma levels in mice after oral administration of 50 mg/kg dose for 2 hr; type: functional, organism-based; parameters: dose 50 mg/kg; in short: as §2
# [33] = test system: Staphylococcus aureus; assay: In vivo effective dose against experimental infections in mice Staphylococcus aureus X1 when administered sc; type: functional
# [34] = test system: Haemophilus parainfluenzae; assay: In vitro antimicrobial activity against aerobic bacteria Haemophilus parainfluenzae 9796; type: functional
# [35] = test system: Clostridium perfringens; assay: In vitro antimicrobial activity against anaerobic bacteria clostridium perfringens 81,; type: functional
# [36] = test system: Streptococcus; assay: In vitro antimicrobial activity against aerobic bacteria Streptococcus D 9960; type: functional
# [37] = test system: Mus musculus; assay: Peripheral plasma levels in mice after oral administration of 50 mg/kg dose for 0.5 hr; type: functional, organism-based; parameters: dose 50 mg/kg; in short: as §2
# [38] = test system: Mus musculus; assay: Peripheral plasma levels in mice after oral administration of 100 mg/kg dose for 1 hr; type: functional, organism-based; parameters: dose 100 mg/kg; in short: as §2
# [39] = test system: Staphylococcus aureus; assay: In vitro antimicrobial activity against aerobic bacteria Staphylococcus aureus 513E; type: functional
# [40] = test system: Eikenella corrodens; assay: In vitro antimicrobial activity against anaerobic bacteria bacteroides corrodens 1874; type: functional
# [41] = test system: Collinsella aerofaciens; assay: In vitro antimicrobial activity against anaerobic bacteria eubacterium aerofaciens 1235; type: functional
# [42] = test system: Staphylococcus aureus; assay: In vitro antimicrobial activity against Staphylococcus aureus X1; type: functional
# [43] = test system: Staphylococcus epidermidis; assay: In vitro antimicrobial activity against aerobic bacteria Streptococcus epi 270; type: functional
# [44] = test system: Mus musculus; assay: Peripheral plasma levels in mice after oral administration of 100 mg/kg dose for 4 hr; type: functional, organism-based; parameters: dose 100 mg/kg; in short: as §2
# [45] = test system: Fusobacterium necrophorum; assay: In vitro antimicrobial activity against anaerobic bacteria usobacterium necrophorum 6054A; type: functional
# [46] = test system: Streptococcus pneumoniae; assay: In vitro antimicrobial activity against Streptococcus pneumoniae; type: functional
# [47] = test system: Prevotella melaninogenica; assay: In vitro antimicrobial activity against anaerobic bacteria bacteroides melaninogenicus 2736; type: functional
# [48] = test system: Staphylococcus aureus; assay: In vitro antimicrobial activity against aerobic bacteria Staphylococcus aureus X400; type: functional
# [49] = test system: Staphylococcus aureus; assay: In vitro antimicrobial activity against aerobic bacteria Staphylococcus aureus V41; type: functional
# [50] = test system: Bacteroides fragilis; assay: In vitro antimicrobial activity against anaerobic bacteria bacteroides fragilis 1936B,; type: functional
# [51] = test system: Cutibacterium acnes; assay: In vitro antimicrobial activity against anaerobic bacteria propionibacterium acnes 79; type: functional
# [52] = test system: Streptococcus pyogenes; assay: In vivo effective dose against experimental infections in rodent caused by Streptococcus pyogenes C203 when administered sc; type: functional
# [53] = test system: Peptostreptococcus anaerobius; assay: In vitro antimicrobial activity against anaerobic bacteria eubacterium peptostreptococcus anaerobius 1428,; type: functional
# [54] = test system: Staphylococcus aureus; assay: In vivo effective dose against experimental infections in mice Staphylococcus aureus X1 when administered orally; type: functional; details: po
# [55] = test system: Mus musculus; assay: Peripheral plasma levels in mice after oral administration of 100 mg/kg dose for 0.25 hr; type: functional, organism-based; parameters: dose 100 mg/kg; in short: as §2
# [56] = test system: Fusobacterium; assay: In vitro antimicrobial activity against anaerobic bacteria fusobacterium symbiosum 1470; type: functional
# [57] = test system: Chlamydia trachomatis; assay: In vitro antimicrobial activity against chlamydia trachomatis.; type: functional
# [58] = test system: Streptococcus pneumoniae; assay: In vitro antimicrobial activity against aerobic bacteria Streptococcus pneumoniae B1-438; type: functional, streptococcus pneum
# [59] = test system: Streptococcus pyogenes; assay: In vivo effective dose against experimental infections in rodent caused by Streptococcus pyogenes C203 when administered orally; type: functional; details: po
# [60] = test system: Peptoniphilus asaccharolyticus; assay: In vitro antimicrobial activity against anaerobic bacteria peptococcus asaccharolyticus 1302; type: functional
# [61] = test system: Haemophilus influenzae; assay: In vitro antimicrobial activity against Haemophilus influenzae.; type: functional
# [62] = test system: Streptococcus pyogenes; assay: In vitro antimicrobial activity against Streptococcus pyogenes C203; type: functional
# [63] = test system: Bacteroides thetaiotaomicron; assay: In vitro antimicrobial activity against anaerobic bacteria bacteroides thetaiotaomicron 1438; type: functional
# [64] = test system: Streptococcus; assay: In vitro antimicrobial activity against aerobic bacteria Streptococcus B 14; type: functional
structure (smiles),measurement,setting,value
CC[C@H]1OC(=O)C[C@@H](O)[C@H](C)[C@@H](O[C@@H]2O[C@H](C)[C@@H](O)[C@H](N(C)C)[C@H]2O)[C@@H](CCCl)C[C@@H](C)C(=O)/C=C/C(C)=C/[C@@H]1CO[C@@H]1O[C@H](C)[C@@H](O)[C@@H](OC)[C@H]1OC,Concentration,[1],12.7 µg/mL
same,Concentration,[2],< 0.1 µg/mL
same,Concentration,[3],0.3 µg/mL
same,MIC,[4],2 µg/mL
same,MIC,[5],2 µg/mL
same,Concentration,[6],8.8 µg/mL
same,MIC,[7],8 µg/mL
same,MIC,[8],> 128 µg/mL
same,MIC,[9],0.12 µg/mL
same,MIC,[10],0.25 µg/mL
same,Concentration,[11],1.5 µg/mL
same,MIC,[12],4 µg/mL
same,MIC,[13],16 µg/mL
same,MIC,[14],< 0.5 µg/mL
same,Concentration,[15],0.3 µg/mL
same,MIC,[16],16 µg/mL
same,ED50,[17],> 20 mg/kg
same,ED50,[18],> 50 mg/kg
same,MIC,[19],0.25 µg/mL
same,MIC,[20],16 µg/mL
same,MIC,[21],2 µg/mL
same,MIC,[22],1 µg/mL
same,Concentration,[23],7.7 µg/mL
same,Concentration,[24],6.4 µg/mL
same,Concentration,[25],9.4 µg/mL
same,MIC,[26],0.6 µg/mL
same,MIC,[27],1 µg/mL
same,MIC,[28],< 0.5 µg/mL
same,MIC,[29],16 µg/mL
same,Concentration,[30],5.4 µg/mL
same,MIC,[31],1 µg/mL
same,Concentration,[32],0.4 µg/mL
same,ED50,[33],1.8 mg/kg
same,MIC,[34],32 µg/mL
same,MIC,[35],< 0.5 µg/mL
same,MIC,[36],8 µg/mL
same,Concentration,[37],0.4 µg/mL
same,Concentration,[38],2.8 µg/mL
same,MIC,[39],0.12 µg/mL
same,MIC,[40],2 µg/mL
same,MIC,[41],4 µg/mL
same,MIC,[42],0.25 µg/mL
same,MIC,[43],> 128 µg/mL
same,Concentration,[44],0.3 µg/mL
same,MIC,[45],8 µg/mL
same,MIC,[46],1 µg/mL
same,MIC,[47],2 µg/mL
same,MIC,[48],0.12 µg/mL
same,MIC,[49],0.12 µg/mL
same,MIC,[50],2 µg/mL
same,MIC,[51],16 µg/mL
same,ED50,[52],0.7 mg/kg
same,MIC,[53],< 0.5 µg/mL
same,ED50,[54],9 mg/kg
same,Concentration,[55],8.4 µg/mL
same,MIC,[56],2 µg/mL
same,MIC,[57],0.25 µg/mL
same,MIC,[58],> 128 µg/mL
same,ED50,[59],5 mg/kg
same,MIC,[60],2 µg/mL
same,MIC,[61],16 µg/mL
same,MIC,[62],0.25 µg/mL
same,MIC,[63],2 µg/mL
same,MIC,[64],64 µg/mL

# — ChEMBL document CHEMBL1124186, “Synthesis and evaluation of tylosin-related macrolides modified at the aldehyde function: a new series of orally effective antibiotics” (1988)
